Results on 9 compounds are retold here after ChEMBL document CHEMBL1135797, “Carbonic anhydrase activators: high affinity isozymes I, II, and IV activators, incorporating a beta-alanyl-histidine scaffold” (2002).

SMILES strings stand for the structures.

Assay [1] addresses Carbonic anhydrase 2 (Homo sapiens) (UniProt P00918). The experiment in a line: In vitro carbonic anhydrase activation in human cloned Carbonic anhydrase II (hCA II).
The target of assay [2] is T1, Carbonic anhydrase 4 (Bos taurus) (UniProt Q95323).
T1 sequence (whole entry): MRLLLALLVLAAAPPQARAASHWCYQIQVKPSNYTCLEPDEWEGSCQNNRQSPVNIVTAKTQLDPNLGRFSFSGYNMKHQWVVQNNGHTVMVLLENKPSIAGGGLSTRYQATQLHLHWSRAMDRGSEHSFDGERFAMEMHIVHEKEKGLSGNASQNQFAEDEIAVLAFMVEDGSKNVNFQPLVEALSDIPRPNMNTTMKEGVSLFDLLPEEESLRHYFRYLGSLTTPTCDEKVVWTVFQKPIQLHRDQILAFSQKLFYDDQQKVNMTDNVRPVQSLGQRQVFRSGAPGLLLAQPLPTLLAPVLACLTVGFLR
Description: In vitro carbonic anhydrase IV activation in bovine lung microsomes. The settings on record: Microsome. The gist of the method: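 CA IV isolated from bovine lung microsomes and quantified by ethoxzolamide titration; used at 39 nM. 4-Nitrophenyl acetate hydrolysis initial rates followed at 400 nm, 25 °C, pH 7.40, substrate 2×10-2 to 1×10^-6 M. Activator preincubated with enzyme 15 min at room temperature. Dilutions down to 0.1 nM. Non-enzymatic rate subtracted. KA given as mean of at least three determinations.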

For assay [3], the target named is Carbonic anhydrase 1 (Homo sapiens) (UniProt P00915). Description: In vitro carbonic anhydrase activation in human cloned Carbonic anhydrase I (hCA I).
For assay [4], the species on record is Homo sapiens. Description: (§1) Ex vivo carbonic anhydrase activation after 30 min incubation of human erythrocytes with 5 uM activator Histamine. Type of assay: functional. The gist of the method: (§2)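 Freshly isolated human blood washed in Tris buffer (pH 7.40, 5 mM), erythrocytes incubated with 5 µM activator solution at 37 °C with gentle stirring; cells washed three times to remove unbound compound, lysed in distilled water, centrifuged; CA activity of lysate measured by 4-nitrophenyl acetate esterase assay (400 nm, pH 7.40, 25 °C). Untreated cells taken as 100%.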

The species named for assay [5] is Homo sapiens. The experiment in a line: (§3) Ex vivo carbonic anhydrase activation after 60 min incubation of human erythrocytes with 5 uM activator Histamine. The class given is functional. In a few lines: as §2
The species named for assay [6] is Homo sapiens. Described as §1. Type of assay: functional. The gist of the method:
(§4)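 Fresh human blood washed repeatedly with 5 mM Tris pH 7.40 and centrifuged; erythrocytes incubated with 5 µM activator at 37 °C with gentle stirring. Cells washed three times with buffer to remove unbound compound, lysed in distilled water and centrifuged. Lysate CA activity measured by 4-nitrophenyl acetate esterase assay at 400 nm. Buffer-only cells set as 100%.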
This is another data set of the same source.

Assay [7] is filed under the species Homo sapiens. The assay is described as §3. The class given is functional. In a few lines: as §4
The source holds these as a separate data set.

Chain of Carbonic anhydrase 1 (Homo sapiens) (P00915 2-261 limits assumed): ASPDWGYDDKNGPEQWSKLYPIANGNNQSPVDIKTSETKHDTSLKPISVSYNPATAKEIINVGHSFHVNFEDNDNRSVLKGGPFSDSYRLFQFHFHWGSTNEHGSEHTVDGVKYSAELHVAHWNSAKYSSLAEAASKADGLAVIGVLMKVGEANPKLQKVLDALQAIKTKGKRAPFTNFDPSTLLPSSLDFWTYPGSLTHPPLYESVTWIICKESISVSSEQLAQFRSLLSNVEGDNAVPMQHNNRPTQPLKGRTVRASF

Take `Cc1ccccc1S(=O)(=O)NC(=O)NCCC(=O)N[C@@H](Cc1c[nH]cn1)C(=O)NCCC(=O)N[C@@H](Cc1c[nH]cn1)C(=O)O`: the KA in assay [1] stood at 0.02 µM; in assay [2], 0.008 µM; in assay [3], 0.004 µM. The CA in assay [4] came to 236%; in assay [5], 267%.

For `O=C(CCNC(=O)[C@H](Cc1c[nH]cn1)NC(=O)CCNC(=O)NS(=O)(=O)c1ccc(F)cc1)N[C@@H](Cc1c[nH]cn1)C(=O)O`, the values for the KA in assay [1], in assay [2] and in assay [3] were 0.01 µM, 0.005 µM and 0.002 µM, respectively. Moreover, the results for the CA in assay [6] and in assay [7] were 254% and 283%, respectively.

`N=C(N)NCCC[C@H](NC(=O)NS(=O)(=O)c1ccc(F)cc1)C(=O)NCCC(=O)N[C@@H](Cc1c[nH]cn1)C(=O)O`: the KA in assay [1] amounted to 1.2 µM; in assay [2] it was 0.2 µM; in assay [3], 0.01 µM. Besides, the CA in assay [6] worked out at 186%; in assay [7] it was 225%.

For `Cc1ccccc1S(=O)(=O)NC(=O)N[C@@H](Cc1c[nH]cn1)C(=O)NCCC(=O)N[C@@H](Cc1c[nH]cn1)C(=O)O`, the KA was determined as 0.7 µM in assay [1], 0.5 µM in assay [2] and 0.03 µM in assay [3]. For the same compound, the CA in assay [6] is listed as 180%; in assay [7], 211%.

For `NCCc1c[nH]cn1` [HISTAMINE], the KA in assay [3] was 2 µM. Moreover, the results for the CA in assay [4] and in assay [5] were 121% and 130%, respectively.

As to `Cc1ccccc1S(=O)(=O)NC(=O)N[C@@H](Cc1c[nH]c2ccccc12)C(=O)NCCC(=O)N[C@@H](Cc1c[nH]cn1)C(=O)O`, the values for the KA in assay [1], in assay [2] and in assay [3] were 14 µM, 3.7 µM and 0.21 µM, respectively.

On to `O=C(CNC(=O)C1CCCN1C(=O)NS(=O)(=O)c1ccc(F)cc1)NCCC(=O)NC(Cc1c[nH]cn1)C(=O)O` (stereo not given), for which the KA in assay [1] worked out at 0.03 µM; in assay [2], 0.01 µM; in assay [3], 0.005 µM.

Regarding `CC(C)[C@H](NC(=O)NS(=O)(=O)c1ccc(F)cc1)C(=O)NCCC(=O)N[C@@H](Cc1c[nH]cn1)C(=O)O`, the KA in assay [1] amounted to 10 µM; in assay [2] it was 1.2 µM; in assay [3] it was 0.13 µM.

On to `Cc1ccccc1S(=O)(=O)NC(=O)N[C@@H](Cc1ccccc1)C(=O)NCCC(=O)N[C@@H](Cc1c[nH]cn1)C(=O)O`, for which the KA in assay [1] is 10 µM; in assay [2] it was 1.9 µM; in assay [3] it was 0.08 µM.
